Test results: ChEMBL document CHEMBL2407062, “Synthesis and anticancer activities of 5,6,7-trimethoxy-N-phenyl(ethyl)-4-aminoquinazoline derivatives” (Eur J Med Chem, 2013)
Calls of active or inactive are those of the source. The calls are words filed in the database; no cut-off is given here.

How the values were obtained:
PC-3 [1] = experiment: Induction of apoptosis in human PC3 cells assessed as apoptotic rate at 10 uM after 24 hrs by annexin-V FITC and propidium iodide staining-based FACS flow cytometric analysis relative to control; format: functional
Outline: (§1)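 PC3 cells (RPMI 1640 with 10% heat-inactivated FBS, 37 °C, 5% CO2) exposed to compound for 24, 48 or 72 h; 0.1% DMSO as negative control. Cells at 1 × 10⁶/mL washed twice in cold PBS, resuspended in binding buffer, stained with Annexin V-FITC and PI. Apoptosis ratio is early (Annexin+/PI−) plus late (Annexin+/PI+) apoptotic cells.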

PC-3 [2] = experiment: Induction of apoptosis in human PC3 cells assessed as apoptotic rate at 30 uM after 24 hrs by annexin-V FITC and propidium iodide staining-based FACS flow cytometric analysis relative to control; format: functional; outline: as §1
PC-3 [3] = experiment: Induction of apoptosis in human PC3 cells assessed as apoptotic rate at 20 uM after 24 hrs by annexin-V FITC and propidium iodide staining-based FACS flow cytometric analysis relative to control; format: functional; outline: as §1
PC-3 [4] = experiment: Induction of apoptosis in human PC3 cells assessed as apoptotic rate at 30 uM after 48 hrs by annexin-V FITC and propidium iodide staining-based FACS flow cytometric analysis relative to control; format: functional; outline: as §1
PC-3 [5] = experiment: Induction of apoptosis in human PC3 cells assessed as apoptotic rate at 10 uM after 48 hrs by annexin-V FITC and propidium iodide staining-based FACS flow cytometric analysis relative to control; format: functional; outline: as §1
PC-3 [6] = experiment: Induction of apoptosis in human PC3 cells assessed as apoptotic rate at 30 uM after 72 hrs by annexin-V FITC and propidium iodide staining-based FACS flow cytometric analysis relative to control; format: functional; outline: as §1
PC-3 [7] = experiment: Induction of apoptosis in human PC3 cells assessed as apoptotic rate at 10 uM after 72 hrs by annexin-V FITC and propidium iodide staining-based FACS flow cytometric analysis relative to control; format: functional; outline: as §1
PC-3 [8] = experiment: Induction of apoptosis in human PC3 cells assessed as compact nucleus at 10 uM after 72 hrs by Hoechst 33258 staining-based fluorescence microscopic analysis; format: functional, cell-based
Outline: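 PC3 cells treated 72 h, then stained with Hoechst 33258 and viewed by fluorescence microscopy. DMSO served as negative control. Live nuclei scored as uniformly light blue; apoptotic nuclei bright blue with condensed chromatin and karyopyknosis.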

PC-3 [9] = experiment: Induction of apoptosis in human PC3 cells assessed as pycnosis at 10 uM after 48 hrs by AO/EB staining-based fluorescence microscopic analysis; format: functional, cell-based
Outline: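 PC3 cells seeded at 5 × 10⁴ cells/mL on sterile coverslips. Medium replaced with fresh medium plus 10% FBS containing compound, treated 24–72 h. Coverslips inverted onto acridine orange/ethidium bromide stain ([…] as printed) and read by fluorescence microscopy. Live cells scored green, early apoptotic green-yellow, late apoptotic orange, necrotic orange without condensed chromatin.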

PC-3 [10] = experiment: Induction of apoptosis in human PC3 cells assessed as apoptotic rate at 20 uM after 48 hrs by annexin-V FITC and propidium iodide staining-based FACS flow cytometric analysis relative to control; format: functional; outline: as §1
PC-3 [11] = experiment: Induction of apoptosis in human PC3 cells assessed as apoptotic rate at 20 uM after 72 hrs by annexin-V FITC and propidium iodide staining-based FACS flow cytometric analysis relative to control; format: functional; outline: as §1

CC[C@@]1(O)C(=O)OCc2c1cc1n(c2=O)Cc2cc3cc(O)ccc3nc2-1 [HYDROXYCAMPTOTHECIN]
Activity (PC-3 [1]): 5.7% | Activity (PC-3 [2]): 11.9% | Activity (PC-3 [3]): 7.4% | Activity (PC-3 [4]): 12.8% | Activity (PC-3 [5]): 8.3% | Activity (PC-3 [6]): 38.2% | Activity (PC-3 [7]): 17% | Activity (PC-3 [8]): Active | Activity (PC-3 [9]): Active | Activity (PC-3 [10]): 11.9% | Activity (PC-3 [11]): 19.8%
